Measured values collected from several papers.
Lines come from different studies, so protocols differ. pIC50: −log10 of the molar value. In brackets after ≈: the same amount, converted by molar mass.
Organism: Mycobacterium tuberculosis

SMILES	assay	system	setting	endpoint	value
Cc1ccc(NC(=O)c2cc(N3CCNCC3)cc(C(F)(F)F)c2)cc1Nc1nccn1-c1cc(NC2CC2)ncn1	microbial killing	H37RV	5 days	MBC	2.5 to 5 µM
COC(=O)c1cc(-c2cccc(NC(=S)Nc3ccc(F)c(Cl)c3)c2)on1	microbial growth	ATCC27294 H37RV	7 days	MIC	4 µg/mL (≈ 9.86 µM)
COc1nc2ccc(Br)cc2cc1[C@@H](c1ccccc1)[C@@](O)(CCN(C)C)c1cccc2ccccc12	microbial growth	H37RV		MIC90	0.05 µM (≈ 0.0278 µg/mL)
COC(=O)c1cc(-c2cccc(NC(=O)Nc3ccc(F)cc3F)c2)on1	microbial growth	ATCC27294 H37RV	7 days	MIC	1 µg/mL (≈ 2.68 µM)
Cn1c(SCc2ccc(Cl)cc2)nnc1-c1cncc(C#Cc2ccccc2)c1	microbial growth	ERDMAN		IC90	4400 nM
COC(=O)c1cc(-c2cccc(NC(=O)Nc3ccc(C(F)(F)F)cc3)c2)on1	microbial growth	ATCC27294 H37RV	7 days	MIC	0.5 µg/mL (≈ 1.23 µM)
O=[N+]([O-])c1cc2cc3ccc4oc([N+](=O)[O-])cc4c3cc2o1	microbial killing	H37RV		MBC	0.062 µg/mL
COC(=O)c1cc(-c2cccc(NC(=S)Nc3cc(C(F)(F)F)cc(C(F)(F)F)c3)c2)on1	microbial growth	ATCC27294 H37RV	7 days	MIC	16 µg/mL (≈ 32.7 µM)
NNC(=O)c1ccncc1	microbial growth			pIC50	6.92
O=[N+]([O-])c1ccc(/C(O)=C/C(=S)S)cc1	microbial killing	ATCC27294 H37RV		MBC	31.2 µg/mL
CCCCCCC#Cc1cncc(-c2nnc(SCc3ccc(C#N)cc3)n2C)c1	microbial growth	ERDMAN		IC90	> 100000 nM
CO[C@H]1/C=C/O[C@@]2(C)Oc3c(C)c(O)c4c(O)c(c(/C=N/N5CCN(C)CC5)c(O)c4c3C2=O)NC(=O)/C(C)=C\C=C\[C@H](C)[C@H](O)[C@@H](C)[C@@H](O)[C@@H](C)[C@H](OC(C)=O)[C@@H]1C	microbial growth	H37RV		pIC50	8.40
CCCCCCC#Cc1cncc(-c2nnc(Sc3ccc([N+](=O)[O-])cc3[N+](=O)[O-])n2C)c1	microbial growth	ERDMAN		pIC50	5.96
O=C(C[n+]1cn(Cc2cccc(Cn3c[n+](CC(=O)c4ccc([N+](=O)[O-])cc4)c4ccccc43)n2)c2ccccc21)c1ccc([N+](=O)[O-])cc1	microbial killing	H37RV	21 days	MBC	50 µM
CCCCCCC#Cc1cncc(-c2nnc(SCc3ccc([N+](=O)[O-])o3)n2C2CC2)c1	microbial growth	ERDMAN		IC90	130 nM
Cc1cn(-c2cc(C(=O)Nc3ccc(C)c(Nc4nccn4-c4cc(NC5CC5)ncn4)c3)cc(C(F)(F)F)c2)cn1	microbial growth	H37RV		MIC50	0.65 µM (≈ 0.373 µg/mL)
COC(=O)c1cc(-c2cccc(NC(=O)Nc3ccc(Cl)cc3Cl)c2)on1	microbial growth	ATCC27294 H37RV	7 days	MIC	0.5 µg/mL (≈ 1.23 µM)
